T cruzi repl – blocks replication of Trypanosoma cruzi; inhibition, % (no concentration beside the values); T. cruzi beta-gal in NIH3T3, luminescence, 90 h; 300,000 compounds, 1.4% hits;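 active means mean inhibition across valid replicates above about 55%, limit read from the data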;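 further: signal also drops with host cell toxicity which is not excluded here; 0% = plate median of DMSO wells and 100% = zero luminescence signal; higher percent means less beta-gal luminescence so fewer parasites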
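System: NIH/3T3 fibroblasts plus reporter T. cruzi. Medium: DMEM plus 2% FBS. Probe or stimulus: 5000 reporter trypomastigotes per well. Compound: single 50 nL compound addition per well in DMSO. Incubation: co-culture of at least 90 h after 3 h attachment. Detection: GalScreen β-gal luminescence, detergent lysis, 60 min. Evaluation: parasite load inhibition, %.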
Lmaj promast – inhibitors of Leishmania major promastigote growth; inhibition, % at 10 µM; Leishmania major promastigotes, resazurin fluorescence viability; 200,000 compounds, 9% hits; in the data active means inhibition above about 50%;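 further: promastigotes grown with compound for 44 hours at 28 °C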
DTT redox prof – compounds producing H2O2 with reducing agent – biochemical, NIH compound library profiling, artefact control for MLSCN library redox annotation, primary screen; DTT-dependent redox cycling H2O2, phenol red/HRP absorbance; 100% = 100 µM peroxide control, 0% = buffer; activation, % at 10 µM; 200,000 compounds, 0.03% hits;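 active means activation of at least 50% relative to the plate's high and low controls in the primary single-dose screen; inactive means activation below 50%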;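 further: compound incubated with DTT at 0.8 mM final as the reducing agent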
MPTP block – inhibitors of mitochondrial permeability transition pore; 360,000 compounds, 1.4% hits; AID 602449; isolated mouse mitochondria, Ca2+ swelling absorbance, 30 min; inhibition, % at 10 µM;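 active means inhibition of 50% or more, scaled per plate between neutral and stimulator controls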;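 further: 0% = DMSO wells given calcium and 100% = 1 mM EGTA wells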
Hep lipid drop – modulators of hepatic lipid droplet formation; inhibition, % at 6.5 µM; AID 1656; 240,000 compounds, 0.4% hits; AML12 mouse hepatocytes, oleate lipid droplets, BODIPY imaging;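 active means lipid droplet intensity inhibited by at least 50%, with more than 500 cells counted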
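Material – AML12 mouse liver cells · Also added – oleate loading, 100 µM · Compound dosing – 6.5 µM single-point dosing · Times – overnight treatment with compound plus oleate · Measured by – fluorescence imaging, 20x objective, two fields per well · Read-out – percent inhibition of filter-corrected integrated lipid droplet intensity per well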
* marks the source's active call; other numbers are inactive results; ? = inconclusive; nt = not tested or not shown. Shown is part of a subset that was picked to be rich in hits.

SMILES	T cruzi repl	Lmaj promast	DTT redox prof	MPTP block	Hep lipid drop
CCOC(=O)c1c(NC(=S)N2CCN(C)CC2)sc(C)c1-c1ccccc1	61*	nt	nt	1	-8
COC(=O)/C=C1\C(=O)N(c2nc3ccc(OC)cc3s2)C(=S)N1c1ccc(F)cc1	19	67*	-3	nt	1
Cc1cc(C)c(NC(=S)NCCCSC2CCCCC2)c(C)c1	52	57*	-1	11	-65
CC(C)n1cc(CN2CCN(C)C(CCO)C2)c2ccccc21 (stereo unspecified)	59*	nt	nt	-1	9
Cc1ccc(S(=O)(=O)c2cc3ccccc3oc2=Nc2ccc3c(c2)OCCO3)cc1	8	98*	3	2	-1
Cc1cc(C)n(CCC(=O)N2CCCC(Nc3ccc(F)cc3)C2)n1 (stereo unspecified)	-4	nt	nt	0	-9
CCOC(=O)c1c(Cc2ccccc2)c[nH]c1C	8	5	-1	-1	9
O=S(=O)(c1ccc(F)c(F)c1)N1CCN(S(=O)(=O)c2cccs2)CC1	3	nt	nt	0	-11
O=S(=O)(c1ccc2ccccc2c1)N1CCN(C(=S)Nc2ccc(F)c(Cl)c2)CC1	-5	90*	0	29	-9
Cc1ccccc1-n1c(SCC(=O)N/N=C/c2sccc2C)nc2ccccc2c1=O	10	86*	0	14	18
CCCCCCOc1ccc(NC(=O)CC2C(=O)N(CC)C(=S)N2Cc2ccco2)cc1 (stereo unspecified)	?	66*	-1	9	1
CC(C)NC(=O)c1cc(-c2ccc(F)cc2OC(C)C)n[nH]1	nt	nt	nt	0	nt
O=C(O)c1ccc(S(=O)(=O)c2ccc3c(c2)C(=O)N(NC(=O)c2cccnc2)C3=O)cc1	-5	nt	nt	0	nt
Oc1ccccc1/C=N/Nc1cc(N2CCCC2)nc(N2CCCC2)n1	57*	96*	0	0	1
CCc1ccccc1OCCCCN1CCCC1	27	94*	2	44	-15
CCN(C(=O)COC(=O)c1cc(-c2ccc3cc(OC)ccc3c2)nc2ccccc12)C1CCS(=O)(=O)C1 (stereo unspecified)	15	98*	0	nt	1
COc1cccc(NC(=O)c2ccc(CN3CCOCC3)cc2)c1	1	-1	-4	0	nt
Cc1ccc(-c2nnn(CC(=O)NC3CCN(Cc4ccccc4)CC3)n2)cc1	66*	-9	0	0	3
COc1ccc2c(c1)CCc1c(C(=O)NCCCn3ccnc3)noc1-2	5	100*	-2	-1	nt
CN1C(=O)/C(=C\c2ccccc2F)Sc2ccc(C(=O)NC3CCN(Cc4ccccc4)CC3)cc21	61*	nt	nt	2	3
Cc1cc(-n2c(C)cc(C(=O)CN3C(=O)NC4(CCCCC4C)C3=O)c2C)no1 (stereo unspecified)	6	79*	0	1	nt
CC(=NCCc1c(C)[nH]c2ccc(OCc3ccccc3)cc12)C1=C(O)CC(c2ccccc2)CC1=O (stereo unspecified)	58*	24	0	0	0
Cn1c(/C=C/c2ccc(Br)cc2)c([N+](=O)[O-])c(=O)n(C)c1=O	11	nt	nt	-1	-14
Cc1ccc(O)c(NC(=O)c2cccc(NC(=O)c3ccco3)c2)c1	-16	98*	0	1	-17
N#Cc1ccc(NN=Nc2ccccc2C#N)cc1	nt	nt	nt	1	nt
SMILES	T cruzi repl	Lmaj promast	DTT redox prof	MPTP block	Hep lipid drop
Nc1sc(-c2ccccc2)n[n+]1Cc1cccc2cccnc12	60*	nt	nt	12	9
Cn1nccc1C(=O)Nc1cccc(S(=O)(=O)N2CCOCC2)c1	-6	nt	nt	0	24
O=[N+]([O-])c1ccc(-c2cnc3ccccc3n2)cc1	0	nt	nt	-1	nt
C=CCc1cccc(/C=N/NC(=O)CNc2ccccc2OC)c1O	65*	-10	0	40	4
O=C(COc1ccccc1)NNc1nc2c(F)cc(F)cc2s1	1	-3	-1	-1	32
CCC(C)C(NC(=O)C(Cc1ccc(O)cc1)NC(=O)OCc1ccccc1)C(=O)OC (stereo unspecified)	nt	nt	nt	-1	nt
COc1cc(C(=O)Nc2ccc3c(c2)Cc2cc(NC(=O)c4cc(OC)c(OC)c(OC)c4)ccc2-3)cc(OC)c1OC	7	-5	1	1	3
CCc1ccc(OCCOCC(O)CN2CCN(Cc3ccc(Cl)cc3)CC2)cc1 (stereo unspecified)	31	96*	0	4	-10
COc1ccc(OC)c(S(=O)(=O)N2CCc3ccccc32)c1	-2	95*	3	-2	-27
CSc1ccc(CN(C)Cc2nc3ccccc3c(=O)[nH]2)cc1	1	nt	nt	2	0
Nc1ccn([C@@H]2O[C@H](C(=O)N[C@H]3c4ccccc4C[C@H]3O)[C@@H](O)[C@H]2O)c(=O)n1	nt	nt	nt	0	nt
COc1ccc2[nH]c(=O)c(CN(CCN3CCCC3)C(=O)Nc3ccccc3Cl)cc2c1	6	nt	nt	8	nt
CC(=O)c1sc(NS(=O)(=O)c2ccc(C)cc2)nc1-c1ccccc1	-6	nt	nt	-3	46
Cc1ncoc1C(=O)NC1CCCc2c1cnn2-c1cc(F)cc(F)c1 (stereo unspecified)	nt	nt	nt	3	nt
CC1=C(C#N)C(=O)N(C2CCS(=O)(=O)C2)C(=O)/C1=C\c1ccco1 (stereo unspecified)	-5	nt	nt	nt	2
CCOC(=O)C1CCCN(c2cc(=O)n(C3CCCCC3)c(=O)[nH]2)C1 (stereo unspecified)	-4	2	-2	-1	6
CC(C)C(=O)N1CCCC1(C)C(=O)Nc1cccc(Oc2ccccc2)c1 (stereo unspecified)	nt	nt	nt	-1	nt
COc1ccc(/C=N/OCC(=O)N2CC3(C)CC2CC(C)(C)C3)cc1OC (stereo unspecified)	-3	65*	-1	1	-12
O=C(OCc1cc(=O)n2c(n1)sc1ccccc12)c1ccc(O)cc1	6	59*	0	1	-7
Cc1ccc(NC(=O)c2cccc(OCc3c(C)noc3C)c2)cc1S(=O)(=O)Nc1ccccc1Cl	-2	83*	0	8	-1
CC(C(=O)N1CCN(Cc2ccc3c(c2)OCO3)CC1)c1ccc([N+](=O)[O-])cc1 (stereo unspecified)	13	80*	0	2	-14
COc1ccc(Cn2ccnc2)cc1Br	20	71*	0	-1	13
N#CCCn1cc(C=C(C#N)C#N)c(-c2ccc(-c3ccccc3)cc2)n1	4	41	0	2	15
CCCCOc1ccc2ccccc2c1C=O	3	0	2	-2	nt
C=CCOc1ccc(Br)cc1CNCCCN1CCOCC1	4	12	0	-2	-38
SMILES	T cruzi repl	Lmaj promast	DTT redox prof	MPTP block	Hep lipid drop
C[C@@H]1CN([C@@H](C)CO)C(=O)c2cccc(NS(C)(=O)=O)c2O[C@H]1CN(C)CC1CCCCC1	nt	nt	nt	0	nt
O=c1c(S(=O)(=O)c2ccc(Cl)cc2)cn(Cc2ccccc2)c2ccc(F)cc12	30	91*	0	2	-2
c1ccc(Cn2c3ccccc3c3nnc(SCCN4CCCCC4)nc32)cc1	69*	nt	nt	4	-24
O=C(c1cccc(C(F)(F)F)c1)C1CCCN(C(=O)CCn2cnnn2)C1 (stereo unspecified)	-6	nt	nt	2	-15
CCCN1CCC(=NNc2ccc(S(=O)(=O)N(CC)CC)cc2[N+](=O)[O-])CC1	8	100*	0	2	-39
C(=C\c1ccccc1)/CN1CCN(Cc2ccc3c(c2)OCCO3)CC1	64*	92*	1	nt	1
O=C(N=Nc1c(O)[nH]c2ccccc12)c1ccccc1NS(=O)(=O)c1cccs1	9	68*	-1	0	-4
